# XiGFP reactiv – reactivates the inactive X chromosome in mouse fibroblasts | XiGFP mouse fibroblasts, % GFP-positive cells imaging, 3 d; cells co-treated with 5-aza-dC sensitizer; scaled so ellipticine positive control = 100% | AID 743238 | activation, % at 7.58 µM | 0.055% of 360,000 active;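 active means mean normalized replicate activation at least 10% and every replicate at or above 10%; inconclusive means only one of the two criteria met; inactive means mean below 10% and not all replicates reach 10%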;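 further: 0% = median of on-plate neutral control wells and 100% = ellipticine 6 µM median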
#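 Schedule: 3 d treatment, 15 min room-temperature fixation; system: 68-5-11 XiGFP fibroblast line; buffer or medium: DMEM plus 5-aza-dC sensitizer; control set: ellipticine 6 µM positive control; compound: one concentration, pinned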
# DENV2 CPE rescue – inhibitors of DENV2 cytopathic effect. DENV2-infected cells, cytopathic effect rescue, plate reader. CPE inhibition, % at 9.99 µM. 1.7% of 350,000 active. AID 651640; in the data active means CPE inhibition above about 20%, passing the limit was not always enough; inconclusive means no clear call, values can overlap the other calls; tested in BHK-21 cells;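 further: 0% = median of neutral control wells and 100% = median of positive control wells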
# PglD DTNB – PglD (C. jejuni) enzyme inhibition | 0.098% of 360,000 active | inhibition, % at 12.5 µM | AID 602405 | purified PglD enzyme, DTNB colorimetric CoA detection; in the data active means inhibition above about 16%, passing the limit was not always enough; inconclusive means no clear call, values can overlap the other calls
# FGF22 binding – binders of recombinant human FGF22 by thermal shift | Q9HCT0 | SYPRO orange fluorescence; percent of sucrose octasulfate shift, DMSO zero | activity (Tm shift, normalised), % at 9.99 µM | 1.5% of 340,000 active | AID 651658;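 active means mean Tm shift, scaled 0 neutral to 100 positive control, at about 1.3% or above, every replicate too, limit read from the data; inconclusive means no clear call, values can overlap the other calls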
# Target sequence (Q9HCT0 whole entry, looked up): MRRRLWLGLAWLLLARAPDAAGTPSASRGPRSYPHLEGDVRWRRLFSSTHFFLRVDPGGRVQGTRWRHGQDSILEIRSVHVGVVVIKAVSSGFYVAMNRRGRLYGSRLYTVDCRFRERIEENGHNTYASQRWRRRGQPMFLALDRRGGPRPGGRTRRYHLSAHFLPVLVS
# C2C12 statin – suppression of simvastatin myotoxicity; 0.78% of 330,000 active; C2C12 myotubes + simvastatin, ATP luminescence, 48 h; scaled: DMSO 0, geranylgeraniol control 100; AID 602340; rescue of ATP level, % at 7.49 µM;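 active means mean ATP rescue above about 67%, or every replicate alone reaching that limit, limit read from the data, passing the limit was not always enough; inconclusive means no clear call, values can overlap the other calls; inactive means mean under the limit and some replicate under it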;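 further: myotubes were challenged with 10 µM simvastatin during compound exposure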
# E-selectin induc – E-selectin induction on HUVECs. P16581. HUVEC E-selectin immunofluorescence imaging; normalized: neutral wells 0, TNF-alpha wells 100. activation, % at 7.58 µM. 0.37% of 260,000 active;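 active means mean E-selectin-positive cell signal at least 10% of the positive control, reached in at least 60% of replicates, without over 20% cell loss; inconclusive means no rule given, readout overlaps actives, possibly toxicity-flagged; inactive means the rest, including those meeting only one limit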
#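 material = human umbilical vein endothelial cells (HUVEC), E-selectin induction | quantity = 3,000 cells/well | medium = EGM-2 growth medium on 0.1% gelatin-coated wells | technique = immunofluorescence imaging | read-out basis = % PE-positive cells | control set = TNF-alpha positive control, DMSO neutral control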
# An asterisk follows results filed as active; ? = inconclusive; nt = not tested or not shown. Sampled rows, rich in hits. Any-hit rate of the full collection: about 3.3%.
SMILES,XiGFP reactiv,DENV2 CPE rescue,PglD DTNB,FGF22 binding,C2C12 statin,E-selectin induc
COc1cccc(-c2ncc3ccccc3c2COC(=O)c2cccs2)c1,1,?,-1,0,0,0
COC(=O)c1c(C)[nH]c(C(=O)CC#N)c1C,0,5,1,43*,12,nt
Cc1ccc(-c2nn(Cc3ccccc3)cc2C(=O)NCC2CCCO2)cc1 (stereo not given),0,5,-8,0,-1,nt
COc1ccc(S(=O)(=O)Nc2ccc3c(c2)C(=O)N([C@@H](C)CO)C[C@H](C)[C@@H](CN(C)C(=O)Cc2ccccc2)OCCCC[C@H](C)O3)cc1,0,68*,4,-1,nt,0
O=C(C[C@@H]1CC[C@@H]2[C@H](COC[C@H](O)CN2C(=O)Nc2cc(Cl)cc(Cl)c2)O1)NCC1CCCCC1,0,-9,1,0,13,1
CCCC#Cc1ccc2c(c1)O[C@@H](CN(C)Cc1ccc3c(c1)OCO3)[C@@H](C)CN([C@@H](C)CO)S2(=O)=O,0,-1,3,-1,3,0
Oc1cccc2ccc(/C=C/c3c(F)cccc3Cl)nc12,0,0,nt,43*,nt,nt
CN(C)CCCNC(=O)[C@H]1[C@H](CO)[C@H]2Cn3c(ccc(-c4ccncc4)c3=O)[C@@H]1N2C(=O)CC1CC1,0,nt,-6,0,-10,0
C/C(=N\N1CCN(C)CC1)c1ccc(OC(F)F)cc1,0,5,nt,43*,nt,nt
C[C@@H]1CN([C@H](C)CO)C(=O)c2cccc(NS(=O)(=O)c3cn(C)cn3)c2O[C@H]1CN(C)C,-1,-3,-1,0,14,-1
C[C@@H]1CN([C@@H](C)CO)C(=O)c2cc(-c3ccncc3)cnc2O[C@H]1CN(C)C(=O)C1CCC1,-1,nt,nt,nt,-12,0
CC(=O)Oc1cc(OC(C)=O)c2c(C)cc(=O)oc2c1,nt,nt,8,nt,97*,nt
COc1ccc2c3c(n(C)c2c1)[C@@H](CO)N(C(=O)C1CCOCC1)CC31CN(C(=O)C2CC2)C1,0,-1,nt,0,nt,0
COCCNC(=O)C[C@@H]1CC[C@@H]2[C@H](COc3ccc(NC(=O)C4CCCC4)cc3C(=O)N2C)O1,0,0,5,0,-7,0
C[C@H]1CCCCO[C@@H](CN(C)Cc2ccc(C(F)(F)F)cc2)[C@@H](C)CN([C@@H](C)CO)C(=O)c2cc(NC(=O)c3ccccc3)ccc2O1,0,23*,2,0,nt,0
C[C@H](CO)N1C[C@H](C)[C@@H](CN(C)C(=O)Nc2ccccc2)Oc2ccc(NC(=O)Nc3ccc(F)cc3)cc2CC1=O,-1,0,-3,-1,-12,nt
Cc1cc(C(=O)Nc2cccc3c2O[C@@H](CN(C)Cc2ccccc2)[C@H](C)CN([C@H](C)CO)C3=O)n(C)n1,0,13,1,-1,9,1
O=C(NCC1CC1)[C@@H]1[C@@H](CO)[C@@H]2Cn3c(ccc(-c4cccnc4)c3=O)[C@H]1N2C(=O)C1CCC1,0,-5,-1,0,-5,0
C[C@H](CO)N1C[C@H](C)[C@H](CN(C)Cc2cncnc2)Oc2cc(C3=CCCCC3)ccc2S1(=O)=O,0,30*,2,0,-7,0
C[C@@H]1CN([C@H](C)CO)C(=O)c2cc(C#CC3CCCC3)cnc2O[C@H]1CN(C)C(=O)Cc1ccccn1,0,-11,5,0,25,0
COC(=O)c1cc(C#N)c(OC)nc1C,0,-12,nt,43*,nt,nt
Cc1nn(Cc2ccccc2)c(C)c1/C=N/NC(=O)c1cccnc1,0,2,nt,0,nt,nt
CCN(CC)C(=O)Cn1cc(C(=O)C(=O)N2CCN(C)CC2)c2ccccc21,0,?,0,0,4,0
C[C@@H]1CN([C@@H](C)CO)C(=O)c2cc(NC(=O)Nc3ccc4c(c3)OCO4)ccc2O[C@H]1CN(C)C,-1,0,-12,0,-1,45*
Cc1cc(C)nc(-n2ncc3c2CCCC3=O)n1,0,nt,nt,43*,nt,nt
SMILES,XiGFP reactiv,DENV2 CPE rescue,PglD DTNB,FGF22 binding,C2C12 statin,E-selectin induc
COc1cccc(CN2CC3(C2)CN(C(=O)C2CC2)[C@H](CO)c2c3c3ccc(OC)cc3n2C)c1,0,-4,nt,nt,nt,0
O=C1OC(N2C(=O)CC[C@H]2C(=O)NCC2CCCO2)c2ccccc21 (stereo not given in full),nt,28*,-4,0,-10,nt
CO[C@@H]1CN(C)C(=O)c2cc(NC(=O)c3ccc4c(c3)OCO4)ccc2OC[C@@H](C)N(CCC(F)(F)F)C[C@H]1C,0,23*,2,0,-2,0
O=C(C[C@@H]1CC[C@H]2[C@@H](COC[C@@H](O)CN2C(=O)c2cccnc2)O1)NCC1CC1,0,-3,8,0,42,1
CC(=O)c1sc(NC(=O)c2oc3ccc(F)cc3c2C)nc1C,0,21*,2,0,-11,nt
Cc1ccc(S(=O)(=O)N(C)C[C@@H]2Oc3ccc(NC(=O)Nc4ccc(C(F)(F)F)cc4)cc3CC(=O)N([C@@H](C)CO)C[C@H]2C)cc1,0,28*,1,0,12,0
Cc1c(C(=O)N2CCN(S(=O)(=O)c3cc(F)ccc3F)CC2)oc2ccccc12,0,-8,5,0,2,343*
COc1ccc(S(=O)(=O)NCc2csc(C)n2)cc1,nt,nt,nt,nt,142*,nt
C[C@H]1CCCCO[C@H](CN(C)C(=O)Nc2cccc3ccccc23)[C@@H](C)CN([C@@H](C)CO)C(=O)c2cc(NS(=O)(=O)c3ccc(Cl)cc3)ccc2O1,0,44*,19,0,24,nt
COc1ccc(-c2ccccc2[C@H]2[C@@H](CO)N(C(=O)C3CC3)[C@H]2C#N)cc1,0,9,nt,0,nt,0
CC(C)[C@@H](C)NC(=O)N(C)C[C@H]1OCc2ccccc2-c2ccccc2C(=O)N([C@H](C)CO)C[C@H]1C,1,nt,nt,nt,nt,nt
Nc1[nH]c(C(=O)c2ccc(Br)cc2)c(-c2ccccc2Br)c1C(=O)NCCc1c[nH]c2ccccc12,0,-9,nt,44*,nt,0
COc1ccc(-c2csc(-c3ccccc3)n2)c(OC)c1,0,-8,nt,43*,nt,5
C[C@@H]1CN(C)C(=O)c2cccc(N)c2O[C@H]1CN(C)C(=O)OC(C)(C)C,0,nt,nt,nt,nt,nt
On1nnc2ccc(C(F)(F)F)cc21,0,9,nt,43*,nt,0
CC(=O)c1c(C)[nH]c(C(=O)OCC(=O)N(C)c2c(N)n(Cc3ccccc3)c(=O)[nH]c2=O)c1C,0,143*,2,0,0,nt
O=C(COC(=O)c1n[nH]c2ccccc12)NC(=O)NCc1ccco1,nt,nt,-10,nt,73*,nt
